≈ marks a conversion by molar mass, not a printed value. Calls of active or inactive are those of the source. The rule behind the calls is not given here.
Assays:
Format in all cases: functional
Staphylococcus aureus [1] = assay: Antibacterial activity against Staphylococcus aureus MTCC 96 at 2 mg/ml after 24 hrs by agar well diffusion method; conditions: MTCC 96, 24 h, read-out: DIZ
Outline: (§1)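 Cultures adjusted to 0.5 McFarland and left 15 min on agar for adsorption. 8 mm wells bored and loaded with compound at 2.0 mg/mL in DMSO. Incubated 37 °C for 24 h. Growth-inhibition zone diameter (mm) read with a zone scale and reported as the average. DMSO served as negative control and ciprofloxacin as positive control.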

Aspergillus flavus = assay: Antifungal activity against Aspergillus flavus assessed as inhibition of mycelial growth at 4 mg/ml after 7 days; conditions: 168 h, read-out: GI
Outline: (§2)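 Poisoned food method. Molds grown on Sabouraud dextrose agar at 25 °C for 7 days to provide inocula. Molten SDA (45 °C) dosed with compound at 4.0 mg/mL in DMSO, then solidified. 8 mm fungal plugs from colony margins placed centrally. Incubated 25 °C for 7 days, in triplicate. % mycelial growth inhibition calculated from colony diameters versus DMSO control. Fluconazole served as positive control.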

Pseudomonas aeruginosa [2] = assay: Antibacterial activity against Pseudomonas aeruginosa MTCC 741 at 2 mg/ml after 24 hrs by agar well diffusion method; conditions: for zone of inhibition at 2000 µg/mL: MTCC 741, 24 h, read-out: DIZ; outline: as §1
Bacillus subtilis [3] = assay: Antibacterial activity against Bacillus subtilis MTCC 121 after 24 hrs by agar well diffusion method; conditions: MTCC 121, 24 h
Outline: (§3)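 MIC by modified agar well diffusion. Two-fold serial dilutions (DMSO stock diluted in sterile distilled water), range 256 to 0.5, placed in wells in triplicate. Agar was pre-seeded with 100 standardized inoculum at 10⁶ cfu/mL. Incubated aerobically at 37 °C for 24 h. MIC taken as lowest concentration giving a clear zone, i.e. complete growth inhibition.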

Staphylococcus aureus [4] = assay: Antibacterial activity against Staphylococcus aureus MTCC 96 after 24 hrs by agar well diffusion method; conditions: MTCC 96, 24 h; outline: as §3
Aspergillus niger = assay: Antifungal activity against Aspergillus niger assessed as inhibition of mycelial growth at 4 mg/ml after 7 days; conditions: 168 h, read-out: GI; outline: as §2
Bacillus subtilis [5] = assay: Antibacterial activity against Bacillus subtilis MTCC 121 at 2 mg/ml after 24 hrs by agar well diffusion method; conditions: MTCC 121, 24 h, read-out: DIZ; outline: as §1
Penicillium sp. = assay: Antifungal activity against Penicillium sp. assessed as inhibition of mycelial growth at 4 mg/ml after 7 days; conditions: 168 h, read-out: GI; outline: as §2
Escherichia coli [6] = assay: Antibacterial activity against Escherichia coli MTCC 1652 at 2 mg/ml after 24 hrs by agar well diffusion method; conditions: for zone of inhibition at 2000 µg/mL: MTCC 1652, 24 h, read-out: DIZ; outline: as §1
Pseudomonas aeruginosa [7] = assay: Antibacterial activity against Pseudomonas aeruginosa MTCC 741 after 24 hrs by agar well diffusion method; conditions: MTCC 741, 24 h; outline: as §3
Escherichia coli [8] = assay: Antibacterial activity against Escherichia coli MTCC 1652 after 24 hrs by agar well diffusion method; conditions: MTCC 1652, 24 h; outline: as §3

| Compound | zone of inhibition at 2000 µg/mL (Staphylococcus aureus [1]) | inhibition of growth at 4000 µg/mL (Aspergillus flavus) | diameter of the inhibition zone (DIZ) (Pseudomonas aeruginosa [2]) | MIC (Bacillus subtilis [3]) | MIC (Staphylococcus aureus [4]) | inhibition of growth at 4000 µg/mL (Aspergillus niger) | zone of inhibition at 2000 µg/mL (Bacillus subtilis [5]) | inhibition of growth at 4000 µg/mL (Penicillium sp.) | diameter of the inhibition zone (DIZ) (Escherichia coli [6]) | zone of inhibition at 2000 µg/mL (Pseudomonas aeruginosa [2]) | MIC (Pseudomonas aeruginosa [7]) | MIC (Escherichia coli [8]) | zone of inhibition at 2000 µg/mL (Escherichia coli [6]) |
| --- | --- | --- | --- | --- | --- | --- | --- | --- | --- | --- | --- | --- | --- |
| Cc1nnc2sc3cc4ccccc4c-3nn12 | 14.6 mm | 48.8% | inactive | 256 µg/mL (≈ 1070 µM) | 256 µg/mL (≈ 1070 µM) | 50% | 15.3 mm | 52.5% | inactive |  |  |  |  |
| CCCc1nnc2sc3cc4c(C)cccc4c-3nn12 | 16.3 mm | 65.5% |  | 64 µg/mL (≈ 227 µM) | 128 µg/mL (≈ 453 µM) | 68.8% | 18.6 mm | 65.5% |  | 14.3 mm | 256 µg/mL (≈ 907 µM) | 128 µg/mL (≈ 453 µM) | 15.6 mm |
| CCCc1nnc2sc3cc4ccccc4c-3nn12 | 25.6 mm | 48.8% |  | 16 µg/mL (≈ 59.6 µM) | 16 µg/mL (≈ 59.6 µM) | 51.1% | 24.3 mm | 47.7% |  | 16.3 mm | 128 µg/mL (≈ 477 µM) | 64 µg/mL (≈ 238 µM) | 18.6 mm |
| OC(Cn1cncn1)(Cn1cncn1)c1ccc(F)cc1F [FLUCONAZOLE] |  | 77.7% |  |  |  | 81.1% |  | 83.3% |  |  |  |  |  |
| c1ccc(-c2nnc3n2N=C2c4ccccc4CC2S3)cc1 (stereo unspecified) | 20.6 mm | 48.8% |  | 128 µg/mL (≈ 421 µM) | 64 µg/mL (≈ 210 µM) | 51.1% | 16.3 mm | 50% |  | 14.6 mm | 256 µg/mL (≈ 841 µM) | 64 µg/mL (≈ 210 µM) | 18.3 mm |
| CCc1nnc2sc3cc4c(C)cccc4c-3nn12 | 21.6 mm | 62.5% |  | 32 µg/mL (≈ 119 µM) | 32 µg/mL (≈ 119 µM) | 65.5% | 23 mm | 63.3% |  | 17.3 mm | 64 µg/mL (≈ 238 µM) | 64 µg/mL (≈ 238 µM) | 19.3 mm |
| CCCc1nnc2n1N=C1c3ccccc3CC1S2 (stereo unspecified) | 27.3 mm | 52.5% |  | 16 µg/mL (≈ 59.2 µM) | 8 µg/mL (≈ 29.6 µM) | 55.5% | 25 mm | 53.3% |  | 18.6 mm | 64 µg/mL (≈ 237 µM) | 64 µg/mL (≈ 237 µM) | 19.3 mm |
| c1ccc(-c2nnc3sc4cc5ccccc5c-4nn23)cc1 | 14.6 mm | 48.8% | inactive | 256 µg/mL (≈ 847 µM) | 256 µg/mL (≈ 847 µM) | 45.5% | 15 mm | 51.1% | inactive |  |  |  |  |
| Cc1cccc2c1CC1Sc3nncn3N=C21 (stereo unspecified) | 26.3 mm | 65.5% |  | 2 µg/mL (≈ 8.25 µM) | 8 µg/mL (≈ 33 µM) | 63.3% | 30.6 mm | 62.5% |  | 20.3 mm | 32 µg/mL (≈ 132 µM) | 32 µg/mL (≈ 132 µM) | 22.3 mm |
| Cc1cccc2c1CC1Sc3nnc(-c4ccccc4)n3N=C21 (stereo unspecified) | 22.3 mm | 58.8% |  | 32 µg/mL (≈ 101 µM) | 32 µg/mL (≈ 101 µM) | 55.5% | 21.6 mm | 60% |  | 15.6 mm | 128 µg/mL (≈ 402 µM) | 128 µg/mL (≈ 402 µM) | 17.3 mm |
| Cc1cccc2c3nn4c(-c5ccccc5)nnc4sc-3cc12 | 18.6 mm | 51.1% |  | 32 µg/mL (≈ 101 µM) | 64 µg/mL (≈ 202 µM) | 55.5% | 22.6 mm | 48.8% |  | 15.3 mm | 128 µg/mL (≈ 405 µM) | 128 µg/mL (≈ 405 µM) | 15.6 mm |
| Cc1nnc2n1N=C1c3ccccc3CC1S2 (stereo unspecified) | 14.6 mm | 51.1% | inactive | 128 µg/mL (≈ 528 µM) | 256 µg/mL (≈ 1060 µM) | 53.3% | 16.3 mm | 55.5% | inactive |  |  |  |  |
| c1ccc2c3nn4cnnc4sc-3cc2c1 | 14.3 mm | 50% | inactive | 128 µg/mL (≈ 566 µM) | 256 µg/mL (≈ 1130 µM) | 53.3% | 16 mm | 51.1% | inactive |  |  |  |  |
| c1ccc2c(c1)CC1Sc3nncn3N=C21 (stereo unspecified) | 15.3 mm | 52.5% | inactive | 128 µg/mL (≈ 561 µM) | 128 µg/mL (≈ 561 µM) | 51.1% | 17.6 mm | 51.1% | inactive |  |  |  |  |
| O=C(O)c1cn(C2CC2)c2cc(N3CCNCC3)c(F)cc2c1=O [CIPROFLOXACIN] | 26.6 mm |  |  | 5 µg/mL (≈ 15.1 µM) | 5 µg/mL (≈ 15.1 µM) |  | 24 mm |  |  | 22 mm | 5 µg/mL (≈ 15.1 µM) | 5 µg/mL (≈ 15.1 µM) |  |
| CCc1nnc2sc3cc4ccccc4c-3nn12 | 16.3 mm | 45.5% | inactive | 128 µg/mL (≈ 503 µM) | 128 µg/mL (≈ 503 µM) | 48.8% | 17.6 mm | 50% | inactive |  |  |  |  |
| CC(C)c1nnc2sc3cc4ccccc4c-3nn12 | 15.6 mm | 50% | inactive | 128 µg/mL (≈ 477 µM) | 128 µg/mL (≈ 477 µM) | 48.8% | 17.3 mm | 44.4% | inactive |  |  |  |  |

Source: ChEMBL document CHEMBL1828500, “Synthesis and biological evaluation of dihydroindeno and indeno [1,2-e] [1,2,4]triazolo [3,4-b] [1,3,4]thiadiazines as antimicrobial agents” (2011)
